# Compound activity as filed in PubChem.
# Shown are actives, neighbours in structure and some others; about 5.8% of the full set was active somewhere.
# IDH1 mut inh = inhibitors of human IDH1 R132H; O75874; IDH1 R132H reductase, diaphorase/resazurin fluorescence, 60 min; inhibition, % at 10 µM; 70,000 compounds, 0.18% hits; AID 624101; in the data active means inhibition above about 34%; inconclusive means no clear call, values can overlap the other calls; inactive means below about 11%;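 further: 0% = DMSO and 100% = no enzyme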
# Target sequence (O75874 whole entry R132H): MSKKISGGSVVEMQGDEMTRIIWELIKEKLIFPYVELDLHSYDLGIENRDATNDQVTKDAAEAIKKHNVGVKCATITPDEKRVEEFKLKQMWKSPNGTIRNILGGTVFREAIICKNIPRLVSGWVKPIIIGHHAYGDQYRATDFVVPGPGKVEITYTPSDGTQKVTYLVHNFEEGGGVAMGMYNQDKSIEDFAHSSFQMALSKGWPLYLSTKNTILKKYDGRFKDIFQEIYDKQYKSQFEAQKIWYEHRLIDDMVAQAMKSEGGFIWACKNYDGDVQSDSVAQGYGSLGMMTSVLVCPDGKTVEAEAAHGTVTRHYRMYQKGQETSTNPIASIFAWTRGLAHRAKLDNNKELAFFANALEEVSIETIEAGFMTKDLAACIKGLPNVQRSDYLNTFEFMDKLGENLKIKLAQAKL
# T cruzi growth-1 = blocks T. cruzi growth in NIH3T3 culture; T. cruzi beta-gal in NIH3T3, GalScreen luminescence, 90 h; inhibition, % at 8.34 µM; 77,000 compounds, 5.9% hits; AID 624255;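 active means mean inhibition above about 93%, with at least 55% of replicates each passing it, limit read from the data, passing the limit was not always enough; inconclusive means only one of those two conditions holds; inactive means neither condition holds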
# KDM4C inh = blocks human GASC-1 (KDM4C) demethylase activity; Q9H3R0; 96,000 compounds, 0.15% hits; inhibition, % at 12.5 µM; GST-KDM4C 2-372, H3K9me3 peptide, LANCE TR-FRET;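 active means mean replicate inhibition above about 25%, with at least 55% of replicates also reaching it, limit read from the data, passing the limit was not always enough; inconclusive means only one of those two conditions met; inactive means neither condition met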
# Target sequence (Q9H3R0 2-372 limits assumed): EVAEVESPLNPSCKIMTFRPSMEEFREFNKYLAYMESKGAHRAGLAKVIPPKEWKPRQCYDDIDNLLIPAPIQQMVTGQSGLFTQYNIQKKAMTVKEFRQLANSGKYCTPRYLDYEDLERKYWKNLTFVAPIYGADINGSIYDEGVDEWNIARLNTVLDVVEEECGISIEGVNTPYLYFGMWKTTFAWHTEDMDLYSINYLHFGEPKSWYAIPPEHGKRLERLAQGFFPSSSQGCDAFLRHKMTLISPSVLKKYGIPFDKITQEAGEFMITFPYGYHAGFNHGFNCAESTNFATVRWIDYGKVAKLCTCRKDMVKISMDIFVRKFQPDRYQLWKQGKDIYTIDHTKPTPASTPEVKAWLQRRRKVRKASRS
#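 material = GST-tagged GASC-1 (JMJD2C) catalytic fragment, aa 2-372 | amount = enzyme final amount 10 nM | medium = HEPES buffer, pH 7.5, plus ascorbate | also added = H3K9me3 peptide substrate, Fe(II), 2-oxoglutarate | dosing = single dose | times = 30 min demethylation and 1 h detection at room temperature | detection = LANCE TR-FRET | read-out basis = Fall in 671/618 emission ratio as inhibition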
# Pf Dd2 inh = inhibitors of Plasmodium falciparum Dd2 growth; P. falciparum Dd2 growth, SYBR Green, 72 h; hits give low values; activity change, % at 10 µM; 94,000 compounds, 2.3% hits; AID 1159554; in the data active means activity change below about -80%; inconclusive means no clear call, values can overlap the other calls
# T cruzi growth-2 = blocks T. cruzi growth in NIH3T3 host cells. inhibition, % at 8.35 µM. 5,600 compounds, 72% hits. T. cruzi beta-gal in NIH3T3, GalScreen luminescence, 90 h. shares compounds with T cruzi growth-1;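 active means mean replicate inhibition above about 95% and at least 55% of replicates individually reaching it, limit read from the data; inconclusive means only one of the two criteria is met; inactive means neither criterion is met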
# T cruzi growth-3 = inhibitors of T. cruzi proliferation; shares compounds with T cruzi growth-1; T. cruzi beta-gal in NIH3T3, GalScreen luminescence, 90 h; inhibition, % at 2.09 µM; 5,600 compounds, 21% hits;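 active means mean inhibition above about 95%, with at least 55% of replicates also reaching it, limit read from the data; inconclusive means meets just one of the two conditions; inactive means meets neither condition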;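 further: plate controls were neutral control median for no effect and positive control median for full effect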
# 3T3 cytotox = kills mouse NIH/3T3 fibroblasts; shares compounds with T cruzi growth-1; NIH/3T3 viability, CellTiter-Glo ATP luminescence, 90 h; cytotoxicity (signal decrease), % at 8.35 µM; 5,600 compounds, 14% hits; AID 651742;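 active means mean signal decrease across replicates above about 35% based on untreated-well scatter, with enough replicates individually passing, limit read from the data; inconclusive means no rule stated though some were filed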;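 further: 0% = median of neutral control wells and 100% = median of positive control wells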
# 3T3 cytotox 2 = NIH/3T3 (mouse) viability loss | shares compounds with T cruzi growth-1 | NIH/3T3 viability, CellTiter-Glo ATP luminescence, 90 h | inhibition, % at 24.9 µM | 5,600 compounds, 56% hits;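 active means mean loss of cell viability signal at or above a set limit, and enough replicates individually reaching it; inconclusive means meets only the mean limit or only the replicate share; inactive means meets neither condition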;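 further: 0% = median of neutral control wells and 100% = median of positive control wells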
# Active calls of the source: *; ? = inconclusive; nt = no result given; ! = not active in a repeat.
SMILES,IDH1 mut inh,T cruzi growth-1,KDM4C inh,Pf Dd2 inh,T cruzi growth-2,T cruzi growth-3,3T3 cytotox,3T3 cytotox 2
Cc1ccc(N(CC(=O)Nc2ccccc2F)S(C)(=O)=O)cc1Cl,-0.1,nt,nt,nt,nt,nt,nt,nt
Cc1cc(C(=O)Nc2cccc3c2O[C@@H](CN(C)Cc2ccccc2)[C@@H](C)CN([C@H](C)CO)C3=O)n(C)n1,1.1,25.9,1.5,9.8,nt,nt,nt,nt
COc1ccc2c3c([nH]c2c1)[C@H](CO)N(C(=O)Nc1ccc(F)cc1)CC31CCN(S(=O)(=O)c2ccc(C)cc2)CC1,nt,nt,1.1,-82.3*,nt,nt,nt,nt
COC(=O)C[C@@H]1C[C@H]2c3cc(N(C)C)ccc3O[C@H]2[C@@H](CO)O1,-1.5,49.9,nt,-5.9,nt,nt,nt,nt
CN(C)c1nc(OCC(=O)Nc2ccc(Cl)cc2)nc(N(C)C)n1,1.3,nt,nt,nt,nt,nt,nt,nt
C[C@@H]1CCCCO[C@@H](CN(C)S(=O)(=O)c2cccs2)[C@H](C)CN([C@H](C)CO)C(=O)c2cc(NC(=O)Nc3ccccc3)ccc2O1,nt,112.1*,-1.5,nt,107.7*,76.1,-22.3,0.6
C[C@H](CO)N1C[C@H](C)[C@@H](CN(C)Cc2cccnc2)Oc2cc(C#CC3CCCC3)ccc2S1(=O)=O,nt,96.3*,1.1,-65.9,102.1*,108.6*,-9.2,104.8*
O=S(=O)(c1cccs1)N1CCCCN2[C@H](CO)[C@H](c3ccc(C4=CCCCC4)cc3)[C@@H]2C1,nt,118.0*,nt,-0.8,101.4*,93.6,23.0,51.3*
C[C@@H]1CN([C@@H](C)CO)S(=O)(=O)c2ccc(-c3ccccc3)cc2O[C@@H]1CN(C)C(=O)C1CCCCC1,nt,97.1*,-1.2,-6.0,102.8*,82.1,25.6,80.1*
CO[C@@H]1CN(C)C(=O)c2cc(NC(=O)c3ccccc3F)ccc2OC[C@@H](C)N(C(=O)c2ccccc2F)C[C@H]1C,0.2,?,0.6,-8.1,86.6,51.2,-0.7,12.3
C[C@@H]1CN([C@H](C)CO)C(=O)c2cccc(NC(=O)Nc3ccc4c(c3)OCO4)c2O[C@@H]1CN(C)Cc1ccc(C(=O)O)cc1,nt,-6.7,1.8,0.5,nt,nt,nt,nt
C[C@H]1CN([C@@H](C)CO)S(=O)(=O)c2ccc(C#Cc3ccc(F)cc3)cc2O[C@@H]1CN(C)S(=O)(=O)c1cn(C)cn1,-0.4,122.0*,nt,-63.4,102.9*,100.9*,46.5*,49.4*
C[C@@H]1CN([C@@H](C)CO)C(=O)c2cccc(NC(=O)C3CC3)c2O[C@@H]1CN(C)Cc1ccc(C(=O)Nc2ccccc2N)cc1,nt,76.3,3.0,-14.0,nt,nt,nt,nt
C[C@@H]1CN([C@@H](C)CO)C(=O)c2cc(N(C)C)ccc2O[C@@H](C)CCCCO[C@@H]1CN(C)Cc1ccc2c(c1)OCO2,nt,100.8*!,4.1,-29.8,?,-24.5,-0.5,10.9
COc1ccc(NC(=C(C#N)C#N)C(F)(F)C(F)(F)F)cc1,0.9,nt,nt,nt,nt,nt,nt,nt
CCN(CC)CCNc1ncnc2sc3c(c12)CC(C)(C)OC3,-0.3,nt,nt,nt,nt,nt,nt,nt
C[C@H]1CN([C@@H](C)CO)S(=O)(=O)c2ccc(C3=CCCCC3)cc2O[C@H]1CN(C)C(=O)Cc1ccncc1,nt,98.2*,2.1,-77.2,99.0*,68.0,37.1*,35.7*
CN1C(=O)c2cc(NC(=O)c3cccc(Cl)c3)ccc2OC[C@H]2O[C@H](CC(=O)NC3CCCCC3)CC[C@H]21,nt,82.0,1.2,-22.9,nt,nt,nt,nt
C[C@@H]1CN([C@@H](C)CO)C(=O)c2cc(NC(=O)Nc3ccc(F)cc3)ccc2O[C@@H](C)CCCCO[C@H]1CN(C)S(=O)(=O)c1cccs1,-0.8,56.3,-0.2,-70.2,nt,nt,nt,nt
CC(C)CC#Cc1ccc2c(c1)O[C@@H](CN(C)Cc1ccc3c(c1)OCO3)[C@@H](C)CN([C@@H](C)CO)S2(=O)=O,0.0,47.2,-3.1,-63.5,nt,nt,nt,nt
Cc1ccnc(SCC(=O)Nc2ccc(Br)cc2F)n1,-0.2,nt,nt,nt,nt,nt,nt,nt
COc1ccc(S(=O)(=O)N(C)C[C@H]2OCCCC[C@H](C)Oc3ccc(NS(=O)(=O)c4ccc(C)cc4)cc3C(=O)N([C@H](C)CO)C[C@H]2C)cc1,nt,?,-1.0,-83.1*,107.0*,92.8,-6.8,11.8
C[C@H](CO)N1C[C@H](C)[C@@H](CN(C)S(=O)(=O)c2ccc(F)cc2)Oc2c(NC(=O)Nc3ccc(C(F)(F)F)cc3)cccc2C1=O,-1.3,nt,-1.2,11.5,nt,nt,nt,nt
COc1ccc(S(=O)(=O)n2cc(-c3ccc(C)cc3)c(N)n2)c(OC)c1,0.4,nt,nt,nt,nt,nt,nt,nt
C[C@@H]1CN([C@H](C)CO)C(=O)c2cc(C3=CCCC3)cnc2O[C@H]1CN(C)C(=O)Nc1ccc(C(F)(F)F)cc1,nt,102.2*,0.1,-20.2,97.6*,43.9,22.6,58.5*
SMILES,IDH1 mut inh,T cruzi growth-1,KDM4C inh,Pf Dd2 inh,T cruzi growth-2,T cruzi growth-3,3T3 cytotox,3T3 cytotox 2
COc1ccc(S(=O)(=O)Nc2ccc3c(c2)CC(=O)N([C@@H](C)CO)C[C@@H](C)[C@H](CN(C)Cc2ccc4c(c2)OCO4)O3)cc1,-0.1,113.3*,0.0,-22.6,108.8*,85.4,18.7,23.2
O=C(c1cccc(F)c1)N1CCCCN2[C@H](CO)[C@@H](c3ccc(-c4ccc(F)cc4)cc3)[C@H]2C1,nt,80.2,nt,31.2,nt,nt,nt,nt
CC(C)OC(=O)N(C)C[C@H]1OCc2ccccc2-c2c(n(C)c3ccccc23)C(=O)N([C@H](C)CO)C[C@H]1C,-1.7,28.7,-1.4,-83.3*,nt,nt,nt,nt
CCn1c(SCC(=O)Nc2ccc(F)c(Cl)c2)nnc1-c1ccc(Cl)cc1Cl,-0.3,nt,nt,nt,nt,nt,nt,nt
CC(=O)N(C)C[C@H]1[C@H](c2ccccc2)[C@@H](CO)N1C(=O)C1CCC1,nt,100.7*,-0.9,4.6,-41.6,20.8,-22.5,-8.1
COCC(=O)N1CCCCN2[C@H](C1)[C@@H](c1ccc(-c3ccc(F)cc3)cc1)[C@@H]2CO,nt,80.6,-0.4,9.2,nt,nt,nt,nt
CN(C)CC(=O)N1[C@@H]2c3ccc(-c4cccc(F)c4)c(=O)n3C[C@@H]2[C@@H](CO)[C@@H]1C(=O)NC1CCC1,nt,64.9,0.4,7.2,nt,nt,nt,nt
Cc1cccc(-c2ccc([C@H]3[C@@H](CO)N4CCCCN(C(=O)c5ccncc5)C[C@H]34)cc2)c1,nt,?,-1.6,22.9,104.7*,94.7,11.7,24.5*
CC(C)CC#Cc1ccc2c(c1)O[C@@H](CN(C)C(=O)Nc1ccccc1)[C@@H](C)CN([C@H](C)CO)S2(=O)=O,0.1,129.4*,-2.7,-68.5,102.4*,71.9,24.3,94.8*
COc1cc([N+](=O)[O-])ccc1NC(=O)CN(C)S(=O)(=O)c1ccc(C)cc1,0.0,nt,nt,nt,nt,nt,nt,nt
Cc1ccc(N(C(C)C(=O)Nc2ccc(C(F)(F)F)cc2)S(C)(=O)=O)cc1 (configuration not stated),1.1,nt,nt,nt,nt,nt,nt,nt
Cc1ccc(S(=O)(=O)N(C)C[C@@H]2OCCCC[C@H](C)Oc3ccc(NS(=O)(=O)c4cccs4)cc3C(=O)N([C@H](C)CO)C[C@H]2C)cc1,-2.9,117.7*,1.4,-54.7,105.0*,39.4,7.8,-2.3
